Assay results: PMC10798293 (Journal of Enzyme Inhibition and Medicinal Chemistry, 2024)
“Also recorded” adds a separate entry of the source. Values belong to the compound of their own block, whether it stands above or below them.

Legend:
[1] = target: T1, SaSDH (Staphylococcus aureus shikimate dehydrogenase) (Staphylococcus aureus, UniProt Q5HFG5); assay: SaSDH enzyme inhibition; type: biochemical; conditions: for IC50: 1 mM SHK, 1.54 ng SaSDH, pH 9.0, 37 °C, 30 min; for Mode of inhibition: with respect to SHK
T1 sequence (Q5HFG5 1-268): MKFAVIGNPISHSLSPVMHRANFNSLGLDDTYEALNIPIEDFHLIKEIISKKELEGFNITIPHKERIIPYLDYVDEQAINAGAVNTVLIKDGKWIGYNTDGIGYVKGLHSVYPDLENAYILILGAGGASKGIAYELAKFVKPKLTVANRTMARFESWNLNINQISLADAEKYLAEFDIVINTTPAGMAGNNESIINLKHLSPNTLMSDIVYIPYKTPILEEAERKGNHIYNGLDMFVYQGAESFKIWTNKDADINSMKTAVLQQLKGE

[2] = tested on: S. aureus; assay: Cell membrane integrity, Calcein AM/PI staining; type: cell-based, Staphylococcus aureus; conditions: MIC, 37 °C, 3 h
[3] = tested on: S. aureus; assay: Growth / time-kill curves; type: cell-based, Staphylococcus aureus; conditions: inhibitor at MIC: 50 μg/mL (-)-gallocatechin gallate, 250 μg/mL rhodiosin
[4] = tested on: S. aureus; assay: Scanning electron microscopy of bacterial morphology; type: cell-based, Staphylococcus aureus; conditions: MIC and 1/2 MIC, 1.5 h
[5] = tested on: S. aureus; assay: S. aureus susceptibility, micro-broth two-fold serial dilution; type: cell-based, Staphylococcus aureus
[6] = target: T2, SaSDH (Staphylococcus aureus, UniProt Q5HFG5); assay: Isothermal titration calorimetry; type: binding; conditions: ITC, 100 mM Tris-HCl pH 9.0, 25 °C
T2 sequence (Q5HFG5 1-268): T1 sequence (Q5HFG5 1-268)

[7] = target: T2, SaSDH; assay: SaSDH enzyme activity and kinetic parameters for substrates; type: biochemical; conditions: substrate varied, co-substrate at saturation, pH 9.0, 37 °C
Procedure, shortened: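 His-tagged SaSDH (pET-28a(+), E. coli BL21(DE3)pLysS, IPTG induction, Ni-NTA purified). Reverse reaction: NADP+-dependent SHK oxidation, 1.54 ng enzyme, 100 mM Tris-HCl pH 9.0, 37 °C, enzyme-started; A340 every minute for 60 min.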

IC50 ([1]; 1 mM NADP): < 100 µM
Compound: CC=C1[C@H](O[C@@H]2O[C@H](CO)[C@@H](O)[C@H](O)[C@H]2O)OC=C(C(=O)OC)[C@H]1CC(=O)OC[C@H]1O[C@@H](OCCc2ccc(O)cc2)[C@H](O)[C@@H](O)[C@@H]1O (stereo in doubt) [Specneuzhenide]

IC50 ([1]; 1 mM NADP): < 100 µM
Ki ([1]; Lineweaver-Burke plots, SHK varied 0.25-4 mM): 2.47 µM
Kd [6]: 44.6 µM
Compound: O=C(O[C@@H]1Cc2c(O)cc(O)cc2O[C@H]1c1cc(O)c(O)c(O)c1)c1cc(O)c(O)c(O)c1 [(-)-Gallocatechin gallate]
Mode of inhibition ([1]; Lineweaver-Burke plots): uncompetitive inhibition; also recorded: uncompetitive inhibitor
Cell membrane integrity (PI-labeled bacteria) [2]: cell membrane destruction
Effect on S. aureus growth (time-kill curves) [3]: slow bacterial growth
Bacterial morphology by SEM [4]: cell disintegration, cell surface fracturing and wrinkling
Antibacterial activity (in words) [5]: antibacterial activities

IC50 ([1]; 1 mM NADP): < 100 µM
Compound: COc1ccc([C@@H]2CC(=O)c3c(O)cc(O[C@@H]4O[C@H](CO[C@@H]5O[C@@H](C)[C@H](O)[C@@H](O)[C@H]5O)[C@@H](O)[C@H](O)[C@H]4O)cc3O2)cc1O [Hesperidin]

Km [7]: 98.2 µM
Vmax [7]: 3.785 mM/min/µg
Compound: NC(=O)c1ccc[n+]([C@@H]2O[C@H](COP(=O)([O-])OP(=O)(O)OC[C@H]3O[C@@H](n4cnc5c(N)ncnc54)[C@H](OP(=O)(O)O)[C@@H]3O)[C@@H](O)[C@H]2O)c1 [NADP^+]

IC50 ([1]; IC50, 1 mM NADP): < 100 µM
Compound: O=C(OC[C@H]1O[C@@H](OC(=O)c2cc(O)c(O)c(O)c2)[C@H](OC(=O)c2cc(O)c(O)c(O)c2)[C@@H](OC(=O)c2cc(O)c(O)c(O)c2)[C@@H]1OC(=O)c1cc(O)c(O)c(O)c1)c1cc(O)c(O)c(O)c1 [Pentagalloylglucose]
Antibacterial activity (in words) [5]: antibacterial activities

Km [7]: 46.1 µM
Vmax [7]: 3.362 mM/min/µg
Compound: O=C(O)C1=C[C@@H](O)[C@@H](O)[C@H](O)C1 [SHK, shikimate]

IC50 ([1]; IC50, 1 mM NADP): < 100 µM
Compound: C[C@@H]1O[C@@H](OC[C@H]2O[C@@H](Oc3c(-c4ccc(OCCO)c(OCCO)c4)oc4cc(OCCO)cc(O)c4c3=O)[C@H](O)[C@@H](O)[C@@H]2O)[C@H](O)[C@H](O)[C@H]1O [Troxerutin, reference compound]

Compound: Rhodiosin
Mode of inhibition ([1]; Lineweaver-Burke plots): competitive inhibition
Mode of inhibition ([1]; Lineweaver-Burke plots, listed as rhodiosin): competitive inhibitor
Cell membrane integrity (PI-labeled bacteria) [2]: cell membrane destruction
Effect on S. aureus growth (time-kill curves) [3]: completely inhibited S.aureus growth
Bacterial morphology by SEM [4]: cell disintegration, cell surface fracturing and wrinkling
Antibacterial activity (in words) [5]: antibacterial activities
